Experimental data from different studies.
Compare with care: the assays were run in different laboratories.
Target: Protein-tyrosine kinase 6 (PTK6, Homo sapiens, UniProt Q13882)

With `C[C@H](c1ccc(F)cc1)N(Cc1cccc(C(=O)O)c1)C(=O)c1cnc2ccccc2c1` the remaining binding was 83% (cell-free assay, competition with immobilised ligand; 1 µM).
For `COc1cnc(Nc2cccc(S(N)(=O)=O)c2)nc1N1CCN(c2ccccc2)CC1`, the remaining binding was 100% (binding, competition with immobilised ligand; 1 µM).
The remaining binding of `CCN1CCN(Cc2ccc(C(=O)Nc3ccc(C)c(Oc4ccc5c(c4)CC(=O)N5)c3)cc2C(F)(F)F)CC1` is reported as 100% (binding, competition with immobilised ligand; 1 µM).
`CS(=O)(=O)NCC[C@H](NC(=O)c1cncc2c1cnn2-c1ccc(F)cc1)c1ccnc(S(C)(=O)=O)c1` gave a remaining binding of 96% (cell-free assay, competition with immobilised ligand; 1 µM).
For `COc1ccnn2ncc(-c3ccnc(N(C)C)n3)c12`, the remaining binding was 100% (binding; 1 µM).
`C[C@@H](c1ccc(-n2cnc3c(N)ncnc32)cc1)N1CCc2nn(C)c(Cc3ccccc3)c2C1=O` gave a remaining binding of 62% (binding, competition with immobilised ligand; 0.1 µM).
The remaining binding of `CN(CCCC(F)(F)F)c1nccc(-c2cnn3ncccc23)n1` is reported as 97% (binding; 1 µM).
For `CCc1ccccc1C(=O)Nc1n[nH]c2c(C)c(F)c(C3C(C#N)=C(C)N(C)C(C)=C3C#N)cc12`, the remaining binding was 100% (cell-free assay, competition with immobilised ligand; 1 µM).
`CN(C)c1nccc(-c2cnc3ncccn23)n1` has a remaining binding of 92% (binding; 1 µM).
`COc1cc(-c2cn(C3CCc4c(F)cccc4N(CC(F)(F)F)C3=O)nn2)ccc1-n1cnc(C)c1` (stereo not drawn) has a remaining binding of 100% (cell-free assay, competition with immobilised ligand; 1 µM).
`c1cncc(-c2cccc(Nc3nccc(NC4CCCCC4)n3)c2)c1` has a remaining binding of 80% (binding, competition with immobilised ligand; 10 µM).
`O=C(c1ccc(Nc2ncc(Cl)c(-c3ccc(Cl)s3)n2)cc1)N1CCC(N2CCCC2)CC1` has a remaining binding of 79% (binding, competition with immobilised ligand; 1 µM).
For `FC(F)(F)Oc1cccc(-c2cnc3ccc(-c4ccncc4)nn23)c1`, the remaining binding was 86% (cell-free assay, competition with immobilised ligand; 5 µM).
`Cc1cnn2ncc(-c3ccnc(N(C)C)n3)c2c1` gave a remaining binding of 100% (binding; 1 µM).
For `O=C(NCC1CCOCC1)c1n[nH]cc1NC(=O)c1c(F)cccc1F`, the remaining binding was 100% (binding, competition with immobilised ligand; 1 µM).
The remaining binding of `CN([C@@H]1CCc2c(CC(=O)O)c3cc(S(C)(=O)=O)ccc3n2C1)S(=O)(=O)c1ccc(F)cc1` is reported as 92% (cell-free assay, competition with immobilised ligand; 1 µM).
With `C[C@@H]1CCN(c2nccc(-c3cnn4ncccc34)n2)C1` the remaining binding was 100% (binding; 1 µM).
With `Cc1cnc(Nc2ccc(C(=O)N3CCC(N4CCCC4)CC3)cc2)nc1-c1cc2ccccc2s1` the remaining binding was 26% (binding, competition with immobilised ligand; 1 µM).
For `CN(C)c1ncc(F)c(-c2cnn3ncccc23)n1`, the remaining binding was 99% (binding; 1 µM).
`Cc1c(NC(=O)c2cc(C(N)=O)nc3cc(F)ccc23)c(C(F)(F)F)nn1Cc1ccc(C#N)cc1` has a remaining binding of 100% (cell-free assay, competition with immobilised ligand; 1 µM).
The remaining binding of `CNC(=O)[C@@H]1CC[C@@H](n2c(-c3ccc4cnccc4c3)nc3ccc(C(=O)NCc4cccc(C(N)=O)c4)cc32)C1` is reported as 100% (binding, competition with immobilised ligand; 1 µM).
